Legend:
[1] = target: 5-hydroxytryptamine receptor 4 (Rattus norvegicus, UniProt Q62758); experiment: In vitro affinity at serotonergic 5-hydroxytryptamine 4 receptor by radioligand binding assay using [3H]GR-113808 in rat striatum membranes.; type: cell membranes
[2] = target: T1, Serotonin 3 (5-HT3) receptor (Rattus norvegicus, UniProt P35563+Q9JJ16); experiment: In vitro affinity at serotonergic 5-hydroxytryptamine 3 receptor by radioligand binding assay, using [3H]-LY 278584 in rat cerebral cortex membranes.; type: cell membranes
T1 sequence (P35563 whole entry): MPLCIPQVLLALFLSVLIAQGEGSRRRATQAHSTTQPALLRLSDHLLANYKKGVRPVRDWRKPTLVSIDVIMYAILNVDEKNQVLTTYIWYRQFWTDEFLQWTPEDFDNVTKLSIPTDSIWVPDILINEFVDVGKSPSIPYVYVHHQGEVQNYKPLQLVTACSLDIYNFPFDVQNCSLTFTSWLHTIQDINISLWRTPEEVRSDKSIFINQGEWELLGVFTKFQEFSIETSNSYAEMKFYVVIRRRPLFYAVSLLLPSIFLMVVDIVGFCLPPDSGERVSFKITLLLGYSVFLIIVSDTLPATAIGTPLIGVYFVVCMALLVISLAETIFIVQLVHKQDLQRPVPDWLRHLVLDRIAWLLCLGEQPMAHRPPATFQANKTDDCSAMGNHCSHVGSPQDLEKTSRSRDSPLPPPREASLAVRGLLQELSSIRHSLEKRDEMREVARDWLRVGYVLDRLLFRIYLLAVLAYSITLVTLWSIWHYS
T1 sequence (Q9JJ16 whole entry): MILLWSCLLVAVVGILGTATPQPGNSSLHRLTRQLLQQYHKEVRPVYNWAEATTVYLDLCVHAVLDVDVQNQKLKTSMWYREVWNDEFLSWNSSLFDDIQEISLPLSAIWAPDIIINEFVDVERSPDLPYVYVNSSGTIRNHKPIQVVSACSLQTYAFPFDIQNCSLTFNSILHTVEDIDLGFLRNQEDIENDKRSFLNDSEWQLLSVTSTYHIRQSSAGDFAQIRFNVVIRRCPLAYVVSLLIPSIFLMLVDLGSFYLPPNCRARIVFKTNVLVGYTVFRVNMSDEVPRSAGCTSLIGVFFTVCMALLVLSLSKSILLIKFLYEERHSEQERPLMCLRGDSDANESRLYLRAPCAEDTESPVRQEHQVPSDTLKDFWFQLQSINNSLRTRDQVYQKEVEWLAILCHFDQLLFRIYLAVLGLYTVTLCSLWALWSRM
Procedure, shortened: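 Rat cerebral cortex membranes prepared in 0.32 M sucrose, then washed in 50 mM Tris-HCl pH 7.4 and preincubated at 37 °C for 10 min. About 2 mg/mL protein incubated 30 min at 25 °C with 0.7 nM [3H]LY 278584 and six competitor concentrations. Buffer contained pargyline, ascorbate and CaCl2. Nonspecific binding defined with 10 μM 5-HT. Triplicates, filtration, scintillation counting. Ki from IC50 via Cheng–Prusoff, means of 2–4 assays.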

Cavia porcellus [3] = species: Cavia porcellus; experiment: Single-point analysis using 5(10e-9) M concentration of the antagonist (pA2= -log([B]/concentration ratio-1); [B] =concentration of the antagonist).; type: functional; conditions: read-out: pA2 (converted)
Procedure, shortened: (§1)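 Ileal strip preparation with methysergide 10^-6 M present. Paired noncumulative 5-HT curves are run, with the antagonist at 5×10^-9 M added 30 min before the second curve. The concentration ratio is taken at the 5-HT level giving 50% of the control maximum in the ≥10^-6 M phase. Single-point pA2 = −log([B]/(CR−1)) (Furchgott).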

[4] = target: Serotonin 3 (5-HT3) receptor (Homo sapiens) (UniProt P46098+A5X5Y0+O95264+Q70Z44+Q8WXA8); conditions: Cavia porcellus; Ileum
Cavia porcellus [5] = species: Cavia porcellus; experiment: Single-point analysis using 5(10e-9) M concentration of the antagonist (pA2= -log([B]/concentration ratio-1); [B] =concentration of the antagonist); type: functional; conditions: read-out: pA2 (converted); procedure, shortened: as §1
[6] = target: T1, Serotonin 3 (5-HT3) receptor; experiment: Compound was evaluated for its in vitro affinity at serotonergic 5-hydroxytryptamine 3 receptor by radioligand binding assay, using [3H]-LY 278584 in rat cerebral cortex membranes.; type: cell membranes

Sequence of 5-hydroxytryptamine receptor 4 (Q62758 whole entry): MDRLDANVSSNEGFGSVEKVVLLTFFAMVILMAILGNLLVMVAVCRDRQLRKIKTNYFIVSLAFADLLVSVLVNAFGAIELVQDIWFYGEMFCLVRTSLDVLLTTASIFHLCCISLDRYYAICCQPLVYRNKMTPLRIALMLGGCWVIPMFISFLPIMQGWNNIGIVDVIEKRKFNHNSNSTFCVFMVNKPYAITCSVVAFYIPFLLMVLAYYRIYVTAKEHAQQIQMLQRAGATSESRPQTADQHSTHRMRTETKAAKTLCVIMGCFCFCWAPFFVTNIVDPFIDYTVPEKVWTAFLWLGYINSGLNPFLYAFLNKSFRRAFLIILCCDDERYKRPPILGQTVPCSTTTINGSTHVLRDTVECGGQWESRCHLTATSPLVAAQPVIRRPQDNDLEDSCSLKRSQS

SMILES | Ki [1] | Ki [2] | further results
O=C(NC1CN2CCC1CC2)c1cc(Br)c([N+](=O)[O-])c2nc[nH]c12 (stereo not given) | > 10 µM | 0.0088 µM | 
Cc1nccn1CC1CCc2c(c3ccccc3n2C)C1=O (stereo not given) [ONDANSETRON] |  |  | Kb (Cavia porcellus [3]): 0.000126 µM; ED50 [4]: 43 µM
O=C(N[C@@H]1CN2CCC1CC2)c1cc(Cl)cc2nc[nH]c12 | > 10 µM | 0.00013 µM | Kb (Cavia porcellus [5]): 0.000126 µM; ED50 [4]: 17 µM
O=C(N[C@H]1CN2CCC1CC2)c1cc(Cl)cc2nc[nH]c12 | 0.205 µM | 0.00076 µM | 
Nc1ccc(C(=O)NC2CN3CCC2CC3)c2[nH]cnc12 (stereo not given) | 0.779 µM | 0.0024 µM | 
CN1C2CCCC1CC(NC(=O)c1cccc3[nH]cnc13)C2 (stereo not given) | > 10 µM | 0.23 µM | 
O=C(N[C@H]1CN2CCC1CC2)c1cc(Br)cc2nc[nH]c12 | 0.27 µM | 0.0034 µM | 
CCC1CCN(C)C[C@@H]1NC(=O)c1cccc2nc[nH]c12 (stereo not given in full) | > 10 µM | 0.0383 µM | 
CN1C2CCCC1CC(NC(=O)c1cc(Cl)cc3nc[nH]c13)C2 (stereo not given) | > 1 µM | 0.083 µM | 
CN1C2CCC1CC(NC(=O)c1cc(Cl)cc3nc[nH]c13)C2 (stereo not given) | 0.319 µM | 0.0166 µM | 
O=C(N[C@@H]1CN2CCC1CC2)c1cc(Cl)c([N+](=O)[O-])c2nc[nH]c12 | > 1 µM | 0.0017 µM | Kb (Cavia porcellus [5]): 0.000794 µM; ED50 [4]: 68 µM
CN1C2CCCC1CC(NC(=O)c1nn(C)c3ccccc13)C2 (stereo not given) [GRANISETRON] | > 1 µM |  | 
CN1C2CCC1CC(OC(=O)c1cccc3[nH]cnc13)C2 (stereo in doubt; 24) | > 10 µM |  | Ki [6]: > 1 µM
Nc1c(Br)cc(C(=O)NC2CN3CCC2CC3)c2[nH]cnc12 (stereo not given) | 0.227 µM | 0.00042 µM | 
CCC1CCN(C)C[C@H]1NC(=O)c1cccc2[nH]cnc12 (stereo not given in full) | > 1 µM | 0.0026 µM | Kb (Cavia porcellus [5]): 0.000251 µM
Nc1c(Cl)cc(C(=O)NC2CN3CCC2CC3)c2[nH]cnc12 (stereo not given) | 0.187 µM | 0.00024 µM | 
O=C(N[C@@H]1CN2CCC1CC2)c1cc(Br)cc2nc[nH]c12 | 0.0383 µM | 0.00028 µM | 
CN1C2CCC1CC(OC(=O)c1cccc3[nH]cnc13)C2 (stereo in doubt; 23) | > 10 µM |  | Ki [6]: > 1 µM
O=C(NC1CN2CCC1CC2)c1cc(Br)cc2nc[nH]c12 (stereo not given) | 0.168 µM | 0.00029 µM | 
CN1C2CCCC1CC(OC(=O)c1cc(Cl)cc3[nH]cnc13)C2 (stereo not given) |  | 0.0887 µM | 
CN1C2CCC1CC(NC(=O)c1cccc3[nH]cnc13)C2 (stereo not given) | > 10 µM | 0.118 µM | 
O=C(NC1CN2CCC1CC2)c1cc(Cl)c([N+](=O)[O-])c2nc[nH]c12 (stereo not given) | > 1 µM | 0.0052 µM | 
CN1C2CCC1CC(OC(=O)c1cc(Cl)cc3[nH]cnc13)C2 (stereo not given) | 0.356 µM | 0.0612 µM | 
CN1C2CCCC1CC(OC(=O)c1cccc3nc[nH]c13)C2 (stereo not given) |  |  | Ki [6]: 0.678 µM
